Screens as filed in PubChem BioAssay.
This is a sample that favours compounds with a hit; in the whole collection about 8.9% have one here.
Lmaj promast: reduces viability of Leishmania major promastigotes; AID 1063; 200,000 compounds, 9% hits; inhibition, % at 10 µM; resazurin fluorescence viability; in the data active = inhibition above about 50%;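 also: promastigotes grown with compound for 44 hours at 28 °C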
MT stabilize HCS: microtubule stabilization, imaging screen; HeLa tubulin immunostaining HCS, 24 h; share of cells brighter than vehicle mean+2SD; AID 2205; % tubulin-high responders, % at 10 µM; 200,000 compounds, 0.83% hits;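 active = plate Z-score above 3 for both tubulin-high and condensed-nucleus cell shares, with cell loss under 80%, at 10 µM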;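 also: anti alpha tubulin signal scored within the nucleus-defined area of each cell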
Dynein cargo inh: blocks dynein driven cargo transport along microtubules; 3617.4 mouse cells, GR-EGFP nuclear translocation imaging; test concentration mostly 20 µM; stimulated with dexamethasone, 1 µM; stronger effect = lower value; z-score, hits read low; 220,000 compounds, 0.47% hits;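 active = plate z-score of nuclear minus cytoplasmic receptor signal below a set negative limit, without overly bright fluorescence or cell loss, cut at about -3.5 in these data, passing the limit was not always enough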;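 also: z-score of nuclear minus cytoplasmic ring GR-EGFP intensity difference per well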
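Also added – dexamethasone, 1.0 µM final · Buffer or medium – tet-free, stripped-serum medium · Schedule – induction 48 h, compound 1 h, agonist 30 min · Detection – formaldehyde fixation, Hoechst nuclear stain, 10x automated fluorescence imaging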
b-catenin transl: modulators of beta-catenin nuclear translocation; HeLa beta-catenin nuclear translocation, immunofluorescence imaging; nuclear translocation activity, % at 5 µM; AID 1665; 190,000 compounds, 0.3% hits;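 active = nuclear translocation activity above 50% at 5 µM, with a well cell count of 50 or more; inconclusive = wells under 50 cells across six images, flagged as toxic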;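 also: per-cell ratio of nuclear to cytoplasmic median beta-catenin stain intensity; plate controls were DMSO negative control for no effect and GSK-3 inhibitor IX positive control for full effect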
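Signal – beta-catenin immunofluorescence imaging with DAPI · Test system – human HeLa cell line · Dosing – 5 µM primary single dose, 0.1% DMSO, 0.02–20 µM confirmation series · Measure – % activation, nuclear-to-cytoplasmic median beta-catenin signal ratio per cell · Incubation – 24 h compound exposure at 37°C, 5% CO2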
HSV replic up: increases HSV replication in cells | HSV replication augmentation in cells, fold increase | maximum fold increase | 220,000 compounds, 0.005% hits | AID 1956; in the data active = maximum fold increase above about 1.5; inconclusive = no clear call, values can overlap the other calls; tested in PC3 cells
Lmaj promast 1uM: inhibitors of Leishmania major promastigote growth, repeat at 1 uM; shares compounds with Lmaj promast; 1,100 compounds, 13% hits; L. major promastigote growth, resazurin fluorescence, 48 h; inhibition, % at 1 µM;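 active = inhibition above about 50% in both repeat tests, limit read from the data; inconclusive = one repeat under the set limit, the other over it; inactive = both repeats under the set limit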
An asterisk follows results filed as active; i = inactive; ? = inconclusive; / = no result shown.

SMILES	Lmaj promast	MT stabilize HCS	Dynein cargo inh	b-catenin transl	HSV replic up	Lmaj promast 1uM
CC(C)[C@H]1C(=O)O[C@H](C(C)C)C(=O)N(C)[C@@H](C(C)C)C(=O)O[C@H](C(C)C)C(=O)N(C)[C@@H](C(C)C)C(=O)O[C@H](C(C)C)C(=O)N1C	100*	4	-1.1	-5	i	-7
CCN(CC)c1ccc(N=Cc2c(O)n(-c3ccccc3C)c(=O)[nH]c2=O)cc1	17	9	-0.62	/	i	/
CCOC(=O)c1c(C)[nH]c(C(=O)C(Cc2ccccc2)N(C)C)c1C (centres undefined)	99*	2	-0.72	3	/	-8
Cc1cc(Br)ccc1N1C(=O)CC(=O)NC1=O	-6	3	0.47	1	i	/
CC(C)C[C@H]1C(=O)N2CCCC2[C@]2(O)O[C@](NC(=O)[C@@H]3C=C4c5cccc6[nH]cc(c56)CC4N(C)C3)(C(C)C)C(=O)N12 (some centres undefined)	59*	5	-0.086	5	?	1
N#CCCn1cc(C(=O)NCc2ccccc2)c(-c2ccccc2)n1	-4	3	-0.14	1	i	/
Cn1cccc1CNCCc1ccccc1F	98*	5	-0.54	0	i	-17
CN1CCN(c2ccc([N+](=O)[O-])c(NCc3ccco3)c2)CC1	100*	4	-0.7	/	i	/
COc1ccc([N+](=O)[O-])cc1N=Cc1c(O)n(CCc2ccccc2)c(=O)n(C(C)C)c1=O	27	2	-0.61	/	i	/
CN1CCc2nc(SCc3ccccc3Br)c(C#N)cc2C1	65*	4	1.1	5	i	/
O=C(Nc1ccc2c(c1)OCO2)c1cn(Cc2ccc(F)cc2)nn1	10	11	2.1	4	i	/
CC(C)OCCCNC(=O)c1c(N)n(CC2CCCO2)c2nc3ccccc3nc12 (centres undefined)	13	2	-1.2	3	i	/
O=C1C2CCCN2C(c2ccncc2)N1c1ccc(Cl)c(Cl)c1 (centres undefined)	0	6	-0.17	0	i	/
CCOCCN1CCN(c2nnc3n2-c2ccc(Cl)cc2C(c2ccccc2Cl)=NC3)CC1	99*	4	0.4	3	/	51*
CC1=CC2/C=C(\C)CCC(O)C(O)/C=C/C(=O)C23C(=O)NC(CC(C)C)C3C1C (centres undefined)	97*	34	0.086	5	i	48
CN1CCN(c2ccc([N+](=O)[O-])c(NCC3CCCO3)c2)CC1 (centres undefined)	-1	4	-0.72	4	i	/
CC1C(c2cccs2)=[N+]([O-])C(C)(C(=O)c2cccs2)N1O (centres undefined)	-6	6	2.1	3	i	/
CCn1nc(/C=C/c2ccccc2)nc2c(=O)n(C)c(=O)nc1-2	101*	28*	-1.5	-2	i	81*
O=C(NCCN1CCOCC1)c1ccc(Cl)nc1	/	/	0.28	0	i	/
CCCCc1ccc2[nH]cc(CCN)c2c1	100*	2	-0.56	-2	i	1
O=C(c1ccc2c(c1)OCO2)C1CCCN(CC2CCCCC2)C1 (centres undefined)	91*	2	4.7	-2	i	/
O=C(NCC(c1cccnc1)N1CCN(c2ccc(F)cc2)CC1)Oc1ccccc1 (centres undefined)	93*	3	-0.69	1	i	78*
COc1cc(C=C2C(=O)NC(=O)NC2=O)ccc1OCc1ccc([N+](=O)[O-])cc1	3	5	0.95	-1	i	/
CCOc1ccc(N=Cc2c(O)n(Cc3ccccc3)c(=S)[nH]c2=O)cc1	/	/	-0.32	-3	i	/
CCN1CCN(C(=O)Cc2coc3ccc4ccccc4c23)CC1	12	1	0.17	-1	i	/
SMILES	Lmaj promast	MT stabilize HCS	Dynein cargo inh	b-catenin transl	HSV replic up	Lmaj promast 1uM
CC(C)[C@@]1(NC(=O)[C@@H]2C[C@@H]3c4cccc5[nH]cc(c45)C[C@H]3N(C)C2)O[C@@]2(O)[C@@H]3CCCN3C(=O)[C@H](Cc3ccccc3)N2C1=O	65*	3	0.12	-3	i	-2
CC(=NCc1cccnc1)c1c(O)n(-c2ccc(Cl)cc2)c(=O)[nH]c1=O	/	/	1.2	-2	i	/
O=P(Nc1ccccc1)(Nc1ccccc1)Oc1ccc(Cl)cc1	71*	3	-0.91	-3	/	-5
CC[n+]1c(/C=C/N(C)c2ccccc2)sc2ccc(Cl)cc21	100*	15	1.4	/	i	100*
CCOc1cccc(CNC2CN3CCC2CC3)c1 (centres undefined)	99*	2	3.1	/	i	-19
C[C@@H]1C[C@H]2OC(=O)C3(CO3)[C@H]2[C@H](O)[C@]2(C)C(=O)C3OC3[C@@H]12 (some centres undefined)	/	/	-2.7	-1	i	/
CCOC(=O)C(C)Oc1cc(C)cc2oc(=O)c3c(c12)CCCC3 (centres undefined)	18	2	0.6	0	i	/
CC1(C)C(=O)C=C[C@]2(C)[C@H]3CC[C@@]4(C)[C@H](c5ccoc5)OC(=O)[C@H]5O[C@]54[C@]3(C)[C@H](O)C[C@@H]12	100*	12	-2.6	/	/	88*
COc1ccc(C(=O)c2nc3ccccc3n2C(C)C)cc1	51*	4	3.2	2	i	/
CCCCn1c(N)c(C(=O)OCCOC)c2nc3ccccc3nc21	/	/	0.062	0	i	/
COCCCN1CCN(c2nnc3n2-c2sc(Br)cc2C(c2ccccc2Cl)=NC3)CC1	97*	2	-0.059	/	/	79*
CCOc1ccc(NC(=O)C2C3c4ccccc4C(c4ccccc43)C2C(=O)O)cc1 (centres undefined)	-10	1	0.92	1	i	/
CCOP(=O)(OCC)C(NS(=O)(=O)c1ccccc1)C(Cl)(Cl)Cl (centres undefined)	-6	2	0.016	2	i	/
Cc1nnc2n1-c1ccc(Br)cc1C(c1ccccc1Cl)=NC2	32	1	-0.19	1	i	/
O=c1cccc2n1CC1CC2CN(Cc2c(F)cccc2Cl)C1 (centres undefined)	-3	3	0.65	-3	i	/
Cc1ccc(NC(=O)CN2C(=O)CN=C(c3ccccc3)c3cc(Cl)ccc32)cc1	61*	3	0.42	/	i	4
COc1cc(OC)c(OC)cc1/C=C1/C(=O)NC(=O)N(Cc2ccccc2)C1=O	/	/	-0.29	2	i	/
COc1cc(CC2(CCc3ccncc3)C(=O)N(C)C(=O)N(C)C2=O)cc(OC)c1OC	-3	2	0.73	0	i	/
O=C(c1ccc(C(F)(F)F)cc1)C1CCCN(Cc2ccncc2)C1 (centres undefined)	89*	2	-1.2	1	i	/
O=C1C2CCCN2C(c2cccnc2)N1c1ccc(Cl)c(Cl)c1 (centres undefined)	96*	6	1.6	-1	i	8
